Experimental data gathered from unrelated publications.
Lines come from different studies, so protocols differ.

`COc1cc2c3c(n(CCCN4CCOCC4)c(=O)c2cc1OC)-c1cc2c(cc1C3=O)OCO2` gave a Cmax of 335 ng/mL (male Fischer 344 rat, plasma; intravenous, 24 mg/m², single dose).
For `O=C(Nc1ccccc1OS(=O)(=O)c1ccc(F)cc1)c1ccc2ncccc2c1`, the viability was 82% (1321-N1; cell growth or viability, MTT; 100 µM, 24 h).
For `CCN(CC)C(=O)[C@@]1(c2ccccc2)C[C@H]1CN`, the half-life was 6.3 h (male cynomolgus monkey, plasma; oral, 30 mg/kg).
For `CCCC[C@@H]1NC(=O)[C@H](Cc2ccc(O)cc2)NC(=O)[C@@H]2CCCN2C(=O)[C@H](CC(=O)O)NC(=O)[C@H](C)NC(=O)[C@H](Cc2ccccc2)NC(=O)[C@@H]2CSCCC(=O)N3CN(CN(C3)C(=O)CCSC[C@@H](C(=O)N[C@@H](C)C(N)=O)NC1=O)C(=O)CCSC[C@H](NC(C)=O)C(=O)N[C@@H](CC(C)(C)C)C(=O)N1CCC[C@H]1C(=O)N[C@@H](CCC(=O)O)C(=O)N[C@H](CCCCNC(=O)CCc1cn(CCOCCOCCOCCOCCOCCC(=O)N[C@H]3CSCCC(=O)N4CN5CN(C4)C(=O)CCSC[C@H](NC(=O)[C@@H](CC(=O)O)NC(=O)[C@H](Cc4cccc6ccccc46)NC(=O)[C@@H]4CCCN4C3=O)C(=O)N[C@@H](CCSC)C(=O)N[C@@H](CCCCNC(=N)N)C(=O)N[C@@H](CC(=O)O)C(=O)N[C@@H](Cc3c[nH]c4ccccc34)C(=O)N[C@@H](CO)C(=O)N[C@@H]([C@@H](C)O)C(=O)N3CCC[C@H]3C(=O)N3C[C@H](O)C[C@H]3C(=O)N[C@@H](Cc3c[nH]c4ccccc34)C(=O)N[C@H](C(N)=O)CSCCC5=O)nn1)C(=O)N1CCC[C@H]1C(=O)N[C@@H](Cc1ccc(O)cc1)C(=O)N2`, the half-life was 0.5 h (cynomolgus monkey, plasma; intravenous, 1 mg/kg, infusion).
The Cmax of `C=CC(=O)N1CC2CC(n3nc(-c4ccc(C(=O)Nc5ccccn5)cc4)c4c(N)ncnc43)CC2C1` (centres unmarked) is reported as 820 ng/mL (male Wistar rat, plasma; oral, 10 mg/kg).
With `CN(C(=O)n1cnc(-c2ccc[n+]([O-])c2)c1)C1CCCCC1` the half-life was 2.2 h (male cynomolgus monkey, plasma; oral, 0.3 mg/kg).
`COc1cc(/C=C/C(=O)c2ccccc2O)cc(OC)c1OC` has a CC50 of greater than 40 µM (BV-2; cell growth or viability, resazurin).
With `CC(C)(O)c1cn(-c2ccc(-c3cc(F)c(CO)c(S(C)(=O)=O)c3)cc2F)c(C(C)(C)c2c(Cl)cccc2Cl)n1` the half-life was 10 to 12 h (male cynomolgus monkey, plasma; intravenous, 1 mg/kg, single dose).
